The values that follow come from ChEMBL document CHEMBL2424628, “Discovery of potent and selective nonsteroidal indazolyl amide glucocorticoid receptor agonists” (Bioorg Med Chem Lett, 2013).

A word on the EC50: it is the concentration that produces a half-maximal response. For orientation: Ki means the equilibrium dissociation constant of an inhibitor or competing ligand from its target. Higher therefore signals weaker binding.

Structures are written as SMILES.

The target in assay [1] is T1, Glucocorticoid receptor (Homo sapiens, UniProt P04150).
T1 sequence (P04150 whole entry): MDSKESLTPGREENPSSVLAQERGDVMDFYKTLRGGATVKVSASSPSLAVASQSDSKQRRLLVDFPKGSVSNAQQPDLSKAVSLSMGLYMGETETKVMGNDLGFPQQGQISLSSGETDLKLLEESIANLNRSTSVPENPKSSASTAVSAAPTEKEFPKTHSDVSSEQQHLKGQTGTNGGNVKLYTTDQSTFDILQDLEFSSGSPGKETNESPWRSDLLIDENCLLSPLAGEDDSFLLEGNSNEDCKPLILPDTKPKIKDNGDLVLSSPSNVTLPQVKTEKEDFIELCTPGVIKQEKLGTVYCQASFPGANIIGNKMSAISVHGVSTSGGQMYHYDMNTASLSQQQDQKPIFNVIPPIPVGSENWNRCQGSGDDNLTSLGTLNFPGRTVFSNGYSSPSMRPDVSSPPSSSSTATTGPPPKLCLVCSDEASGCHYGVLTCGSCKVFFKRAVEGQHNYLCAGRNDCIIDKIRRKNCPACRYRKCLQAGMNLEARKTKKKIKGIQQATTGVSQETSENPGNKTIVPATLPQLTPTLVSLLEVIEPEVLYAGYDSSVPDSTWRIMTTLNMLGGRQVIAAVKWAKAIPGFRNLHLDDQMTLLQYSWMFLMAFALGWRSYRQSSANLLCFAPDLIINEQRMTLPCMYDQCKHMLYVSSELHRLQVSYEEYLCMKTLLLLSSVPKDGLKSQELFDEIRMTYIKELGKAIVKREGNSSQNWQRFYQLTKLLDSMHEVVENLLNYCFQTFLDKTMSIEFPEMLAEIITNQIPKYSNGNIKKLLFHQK
In words: Agonist activity at glucocorticoid receptor in human A549 cells assessed as inhibition of PMA-induced AP-1 activation by luciferase reporter gene assay. The assay is classed as cell-based. A general note: Reporter assays use an easily measured gene product as a stand-in for the process of interest.

Assay [2] concerns the target T2, Glucocorticoid receptor (Homo sapiens) (UniProt P04150).
T2 sequence (whole entry): T1 sequence (P04150 whole entry)
The assay can be described thus: Agonist activity at glucocorticoid receptor in human A549 cells assessed as inhibition of PMA-induced AP-1 activation by luciferase reporter gene assay relative to dexamethasone. It is filed as cell-based. An outline of the steps: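 A549 lung epithelial cells stably carrying a luciferase reporter with 5 copies of the AP-1 response element; AP-1 induced with PMA (15 ng/ml). Compound inhibition of induction read as decreased luciferase. […] Means of two or more experiments in triplicate.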

The target in assay [3] is T2, Glucocorticoid receptor (Homo sapiens). In words: Transactivation of glucocorticoid receptor ligand binding domain (unknown origin) transfected in human HeLa cells assessed as activation of NP-1 by GAL4 luciferase reporter gene assay relative to dexamethasone. The assay is classed as cell-based. An outline of the steps: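 HeLa line (NP-1) stably transfected with a GR ligand binding domain chimera in a GAL4 luciferase reporter system, run in agonist mode. Direct GR-LBD activation read as increased luciferase activity. Means of two or more experiments in triplicate.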

In assay [4] the target is T1, Glucocorticoid receptor. In words: Transactivation of glucocorticoid receptor ligand binding domain (unknown origin) transfected in human HeLa cells assessed as activation of NP-1 by GAL4 luciferase reporter gene assay. The assay is classed as cell-based.
For assay [5], the target named is T1, Glucocorticoid receptor. In words: Binding affinity to glucocorticoid receptor (unknown origin) by fluorescence polarization assay. Background: Polarisation of emitted light reports the rotation of a fluorescent probe.
For assay [6], the target named is T1, Glucocorticoid receptor. The assay can be described thus: Agonist activity at glucocorticoid receptor in human A549 cells assessed as inhibition of IL-1beta-induced NF-kappaB dependent E-selectin activation by luciferase reporter gene assay. The assay is classed as cell-based.
Assay [7] has as its target T2, Glucocorticoid receptor (Homo sapiens). In words: Agonist activity at glucocorticoid receptor in human A549 cells assessed as inhibition of IL-1beta-induced NF-kappaB dependent E-selectin activation by luciferase reporter gene assay relative to dexamethasone. The assay is classed as cell-based.

In the case of `CC(C)(Cc1ccc2c(cnn2-c2ccc(F)cc2)c1)C(=O)Nc1nncs1`, the EC50 at Glucocorticoid receptor [1] is 4320 nM. Besides, the Efficacy in assay [2] worked out at 36%.

For `CC(C)(C(=O)Nc1nncs1)[C@@H](c1ccccc1)c1ccc2c(cnn2-c2cccnc2)c1`, the figures for the Efficacy in assay [3], in assay [2] and in assay [7] were 57%, 74% and 77%, respectively. In addition, the EC50 at Glucocorticoid receptor [1] came to 19 nM; on Glucocorticoid receptor [4] it was 132 nM; at Glucocorticoid receptor [6] it was 19 nM. Also, the inhibitory constant (Ki) on Glucocorticoid receptor [5] came out at 0.9 nM.

`CC(C)(C(=O)Nc1nncs1)[C@H](c1ccccc1)c1ccc2c(cnn2-c2cccnc2)c1`: the results for the EC50 at Glucocorticoid receptor [1], at Glucocorticoid receptor [4] and at Glucocorticoid receptor [6] were 349 nM, more than 10000 nM and 185 nM, respectively. In addition, the Efficacy in assay [2] was 58%; in assay [7], 35%. The compound also gave a Ki on Glucocorticoid receptor [5] of 4 nM.

In the case of `CC(C)(C(=O)Nn1nccn1)C(c1ccccc1)c1ccc2c(cnn2-c2ccc(F)cc2)c1` (racemic), at Glucocorticoid receptor [1], the half-maximal effective concentration (EC50) stood at 17 nM. The Efficacy in assay [2] turned out to be 73%. Besides, affinity on Glucocorticoid receptor [5] was put at a Ki of 11 nM.

With `CC(C)(C(=O)Nn1ncnn1)C(c1ccccc1)c1ccc2c(cnn2-c2ccc(F)cc2)c1` (racemic), the 50% effective concentration (EC50) on Glucocorticoid receptor [1] was more than 10000 nM. This compound returned an inhibitory constant (Ki) at Glucocorticoid receptor [5] of 17 nM.

Take `Cc1cnc(NC(=O)C(C)(C)C(c2ccccc2)c2ccc3c(cnn3-c3ccc(F)cc3)c2)s1` (racemic): the EC50 on Glucocorticoid receptor [1] was 49 nM. Also, the Efficacy in assay [2] amounted to 48%.

`Cc1nnc(NC(=O)C(C)(C)C(c2ccccc2)c2ccc3c(cnn3-c3ccc(F)cc3)c2)s1` (racemic): the EC50 on Glucocorticoid receptor [1] was found to be 141 nM. In addition, the Efficacy in assay [2] worked out at 56%.

As for `CC(C)(C(=O)Nc1nncs1)C(c1ccccc1)c1ccc2c(cnn2CCCO)c1` (racemic), the EC50 at Glucocorticoid receptor [1] was found to be 1020 nM. Besides, the Efficacy in assay [2] is 45%. The compound further yielded a Ki at Glucocorticoid receptor [5] of 17 nM.

`CC(C)(C(=O)Nc1nncs1)C(c1ccccc1)c1ccc2c(cnn2Cc2ccccc2)c1` (racemic): the concentration for a half-maximal effect (EC50) at Glucocorticoid receptor [1] is 1930 nM. Moreover, the Efficacy in assay [2] was 62%.

For the compound `CC(C)(C(=O)Nc1nncs1)C(c1ccccc1)c1ccc2c(cnn2CCc2ccccc2)c1` (racemic), the EC50 at Glucocorticoid receptor [1] is more than 10000 nM. Also, the Efficacy in assay [2] is less than 30%. At Glucocorticoid receptor [5], this compound showed an inhibitory constant (Ki) of 46 nM.

On to `CCC(c1ccc2c(cnn2-c2ccc(F)cc2)c1)C(C)(C)C(=O)Nc1nccs1` (racemic), for which, on Glucocorticoid receptor [1], the EC50 came out at 87 nM. Also, in assay [2], the Efficacy came out at 62%.

Consider `CC(C)C(c1ccc2c(cnn2-c2ccc(F)cc2)c1)C(C)(C)C(=O)Nc1nncs1` (racemic), for which, at Glucocorticoid receptor [1], the EC50 was 81 nM. The Efficacy in assay [2] is 29%.

Consider `CC(C)(C(=O)Nc1nncs1)C(Cc1ccccc1)c1ccc2c(cnn2-c2ccc(F)cc2)c1` (racemic), for which the EC50 on Glucocorticoid receptor [1] turned out to be 705 nM. Besides, in assay [2], the Efficacy amounted to 37%.

Consider `CC(C)(C(=O)Nc1nccs1)C(c1ccc2c(cnn2-c2ccc(F)cc2)c1)C1CCCC1` (racemic), for which the EC50 at Glucocorticoid receptor [1] is 82 nM. Further, the Efficacy in assay [2] is 47%.

Consider `CC(C)(C(=O)Nc1nccs1)C(c1ccc2c(cnn2-c2ccc(F)cc2)c1)C1CCCCC1` (racemic), for which the half-maximal effective concentration (EC50) at Glucocorticoid receptor [1] turned out to be 66 nM. Besides, the Efficacy in assay [2] came to 55%. This compound yielded a Ki on Glucocorticoid receptor [5] of 18 nM.

Consider `CC(C)(C(=O)Nc1ccsc1)C(c1ccccc1)c1ccc2c(cnn2-c2ccc(F)cc2)c1` (racemic), for which the EC50 on Glucocorticoid receptor [1] was 73 nM. The Efficacy in assay [2] turned out to be 68%.

For `CC(C)(C(=O)Nc1nncs1)C(c1ccccc1)c1ccc2c(cnn2-c2ccc(Cl)cc2)c1` (racemic), the Efficacy in assay [3] came out at 55%; in assay [2] it was 96%; in assay [7] it was 84%. Also, the EC50 at Glucocorticoid receptor [1] turned out to be 23 nM; at Glucocorticoid receptor [4] it was 256 nM; on Glucocorticoid receptor [6], 10 nM.

As for `CC(C)(C(=O)Nc1nncs1)C(c1ccccc1)c1ccc2c(cnn2-c2ccc(Br)cc2)c1` (racemic), the concentration giving a half-maximal response (EC50) on Glucocorticoid receptor [1] was determined as 956 nM. In addition, the Efficacy in assay [2] is less than 30%.

On to `CC(C)(C(=O)Nc1nncs1)C(c1ccccc1)c1ccc2c(cnn2-c2ccccn2)c1` (racemic), for which the EC50 at Glucocorticoid receptor [1] amounted to 127 nM. Besides, the Efficacy in assay [2] is 62%.

Take `COc1cccc(-n2ncc3cc(C(c4ccccc4)C(C)(C)C(=O)Nc4nncs4)ccc32)c1` (racemic): the Efficacy in assay [3] and in assay [2] was less than 30% each time. For the same compound, the figures for the half-maximal effective concentration (EC50) at Glucocorticoid receptor [1] and at Glucocorticoid receptor [4] were 1200 nM and more than 10000 nM, respectively.

Regarding `COc1ccc(-n2ncc3cc(C(c4ccccc4)C(C)(C)C(=O)Nc4nncs4)ccc32)cc1` (racemic), the Efficacy in assay [3] is less than 30%; in assay [2], 76%; in assay [7] it was 62%. In addition, the EC50 on Glucocorticoid receptor [1] is 56 nM; on Glucocorticoid receptor [4], more than 10000 nM; at Glucocorticoid receptor [6], 143 nM.

Consider `CC(C)(C(=O)Nc1nncs1)C(c1ccccc1)c1ccc2c(cnn2-c2ccc(O)cc2)c1` (racemic), for which the Efficacy in assay [3] was less than 30%; in assay [2], 69%; in assay [7], less than 30%. For the same compound, the figures for the EC50 at Glucocorticoid receptor [1], on Glucocorticoid receptor [4] and at Glucocorticoid receptor [6] were 271 nM, more than 10000 nM and more than 5000 nM, respectively.

With `CC(C)Cn1ncc2cc(C(c3ccccc3)C(C)(C)C(=O)Nc3nncs3)ccc21` (racemic), the Efficacy is less than 30% in assay [3], 76% in assay [2] and 77% in assay [7]. Further, the EC50 was 114 nM at Glucocorticoid receptor [1], more than 10000 nM on Glucocorticoid receptor [4] and 1820 nM at Glucocorticoid receptor [6].

Take `CC(C)(C(=O)Nc1nncs1)C(c1ccccc1)c1ccc2c(cnn2CCO)c1` (racemic): the EC50 at Glucocorticoid receptor [1] is 550 nM; on Glucocorticoid receptor [6], 1050 nM. Moreover, the figures for the Efficacy in assay [2] and in assay [7] were 32% and 27%, respectively.

`CC(C)(C(=O)Nc1nncs1)C(c1ccccc1)c1ccc2c(cnn2-c2ccccc2)c1` (racemic): the EC50 on Glucocorticoid receptor [1] amounted to 20 nM. For the same compound, the Efficacy in assay [2] worked out at 73%.

`CC(C)(C(=O)Nc1nncs1)C(c1ccccc1)c1ccc2c(cnn2-c2ccc(F)cc2)c1` (racemic): the half-maximal effective concentration (EC50) at Glucocorticoid receptor [1] was determined as 23 nM. For the same compound, in assay [2], the Efficacy worked out at 81%. Further, the inhibition constant Ki on Glucocorticoid receptor [5] came out at 18 nM.

Turning to `CC(C)(C(=O)Nc1nccs1)C(c1ccccc1)c1ccc2c(cnn2-c2ccc(F)cc2)c1` (racemic), at Glucocorticoid receptor [1], the EC50 turned out to be 4.1 nM. Besides, in assay [2], the Efficacy was 79%. Also, the affinity on Glucocorticoid receptor [5] corresponds to a Ki of 15 nM.

Regarding `CC(C)(C(=O)Nc1nccs1)C(c1ccncc1)c1ccc2c(cnn2-c2ccc(F)cc2)c1` (racemic), the Efficacy in assay [2] worked out at 60%.

In the case of `CC(C)(C(=O)Nc1nncs1)C(c1ccccc1)c1ccc2c(cnn2C2CCCCCC2)c1` (racemic), the Efficacy in assay [3] came to 60%; in assay [2] it was 85%; in assay [7], 86%.

With `CC(C)CC(c1ccc2c(cnn2-c2ccc(F)cc2)c1)C(C)(C)C(=O)Nc1nncs1` (racemic), in assay [2], the Efficacy was found to be 60%.

Turning to `CC(C)n1ncc2cc(C(c3ccccc3)C(C)(C)C(=O)Nc3nncs3)ccc21` (racemic), the Efficacy in assay [3] was less than 30%; in assay [2], 82%; in assay [7] it was 44%.

As to `Cc1csc(NC(=O)C(C)(C)C(c2ccccc2)c2ccc3c(cnn3-c3ccc(F)cc3)c2)n1` (racemic), the Efficacy in assay [2] is 74%.

As for `CC(C(=O)Nc1nncs1)C(c1ccccc1)c1ccc2c(cnn2-c2ccc(F)cc2)c1` (single isomer, unassigned; diastereomer 1), in assay [2], the Efficacy amounted to 42%.

With `CC(C(=O)Nc1nncs1)[C@@H](c1ccccc1)c1ccc2c(cnn2-c2ccc(F)cc2)c1` (single isomer, unassigned; diastereomer 2), the Efficacy in assay [3] worked out at 76%; in assay [2], 103%.

With `CC(C(=O)Nc1nncs1)[C@@H](c1ccccc1)c1ccc2c(cnn2-c2ccc(F)cc2)c1` (single isomer, unassigned; diastereomer 3), the figures for the Efficacy in assay [3] and in assay [2] were 122% and 106%, respectively.

On to `CC(C(=O)Nc1nncs1)C(c1ccccc1)c1ccc2c(cnn2-c2ccc(F)cc2)c1` (single isomer, unassigned; diastereomer 4), for which the results for the Efficacy in assay [3] and in assay [2] were 100% and 89%, respectively.
